Assay results: the M2OR odorant receptor database

Key:
Conditions in all cases: stereoisomer not certain
[1] = tested on: O52E8
Outline: (§1)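 Values were gathered from published papers (main text and supplementary material), with extra details requested from the original authors when needed, and checked for typos and inconsistencies. Each receptor–molecule pair is called responsive (active) if the original authors judged the measured signal statistically different from baseline, and non-responsive (inactive) otherwise. Assay methods varied by source, often transient mammalian cell-line luciferase assays. Recorded details include cell line, G-protein, co-transfected protein and tags.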

[2] = tested on: O52H1
Chain of O52H1 (as listed by the source): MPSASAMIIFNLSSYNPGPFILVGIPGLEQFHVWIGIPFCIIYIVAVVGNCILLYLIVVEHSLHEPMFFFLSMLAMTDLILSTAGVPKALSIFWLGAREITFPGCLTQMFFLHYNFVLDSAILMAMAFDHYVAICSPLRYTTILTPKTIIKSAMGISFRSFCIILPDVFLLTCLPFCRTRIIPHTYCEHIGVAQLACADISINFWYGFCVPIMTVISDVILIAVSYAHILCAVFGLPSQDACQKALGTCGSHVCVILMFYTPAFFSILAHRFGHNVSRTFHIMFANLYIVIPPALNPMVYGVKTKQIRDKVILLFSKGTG
Outline: as §1

[3] = tested on: O51V1 L36F N51T G96W
Outline: as §1

[4] = tested on: O52A1
Chain of O52A1 (as listed by the source): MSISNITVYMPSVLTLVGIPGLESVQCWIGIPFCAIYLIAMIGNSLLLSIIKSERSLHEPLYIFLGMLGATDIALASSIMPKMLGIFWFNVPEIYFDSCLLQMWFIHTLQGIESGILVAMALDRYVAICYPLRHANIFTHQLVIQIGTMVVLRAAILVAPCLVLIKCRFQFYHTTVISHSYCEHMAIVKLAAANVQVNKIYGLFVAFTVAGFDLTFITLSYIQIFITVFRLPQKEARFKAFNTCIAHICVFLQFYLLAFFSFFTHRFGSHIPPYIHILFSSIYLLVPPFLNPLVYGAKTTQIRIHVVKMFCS
Outline: as §1

[5] = tested on: O52B6 V288I
Chain of O52B6 V288I (as listed by the source, stated change not applied): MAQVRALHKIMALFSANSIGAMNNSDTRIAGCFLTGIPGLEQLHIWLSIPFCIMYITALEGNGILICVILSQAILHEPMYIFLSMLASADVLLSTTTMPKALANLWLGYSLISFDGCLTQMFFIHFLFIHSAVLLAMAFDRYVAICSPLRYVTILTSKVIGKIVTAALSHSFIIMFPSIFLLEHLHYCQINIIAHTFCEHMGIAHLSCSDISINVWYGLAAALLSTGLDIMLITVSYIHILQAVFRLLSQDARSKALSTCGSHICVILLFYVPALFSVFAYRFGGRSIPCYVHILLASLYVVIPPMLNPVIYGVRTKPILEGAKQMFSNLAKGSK
Outline: as §1

[6] = tested on: O52E2 R264C
Chain of O52E2 R264C (as listed by the source, stated change not applied): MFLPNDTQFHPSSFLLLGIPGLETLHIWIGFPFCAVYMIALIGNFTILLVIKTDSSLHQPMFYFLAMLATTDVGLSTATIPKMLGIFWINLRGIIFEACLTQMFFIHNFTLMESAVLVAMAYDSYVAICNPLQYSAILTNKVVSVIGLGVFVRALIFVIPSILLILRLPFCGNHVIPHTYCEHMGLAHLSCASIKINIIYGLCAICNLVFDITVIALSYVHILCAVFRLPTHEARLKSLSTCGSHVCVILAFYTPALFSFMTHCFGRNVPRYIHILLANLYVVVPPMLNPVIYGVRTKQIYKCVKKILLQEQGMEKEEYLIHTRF
Outline: as §1

[7] = tested on: O52E4
Chain of O52E4 (as listed by the source): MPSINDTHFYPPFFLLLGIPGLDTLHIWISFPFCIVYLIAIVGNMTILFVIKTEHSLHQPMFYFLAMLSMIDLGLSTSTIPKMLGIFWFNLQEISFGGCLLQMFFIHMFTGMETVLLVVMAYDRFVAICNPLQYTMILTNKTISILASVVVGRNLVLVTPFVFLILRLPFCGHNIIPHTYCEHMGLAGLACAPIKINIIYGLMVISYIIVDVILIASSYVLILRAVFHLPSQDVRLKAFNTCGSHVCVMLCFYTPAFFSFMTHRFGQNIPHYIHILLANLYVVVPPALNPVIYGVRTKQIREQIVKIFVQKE
Outline: as §1

[8] = tested on: O52E5
Chain of O52E5 (as listed by the source): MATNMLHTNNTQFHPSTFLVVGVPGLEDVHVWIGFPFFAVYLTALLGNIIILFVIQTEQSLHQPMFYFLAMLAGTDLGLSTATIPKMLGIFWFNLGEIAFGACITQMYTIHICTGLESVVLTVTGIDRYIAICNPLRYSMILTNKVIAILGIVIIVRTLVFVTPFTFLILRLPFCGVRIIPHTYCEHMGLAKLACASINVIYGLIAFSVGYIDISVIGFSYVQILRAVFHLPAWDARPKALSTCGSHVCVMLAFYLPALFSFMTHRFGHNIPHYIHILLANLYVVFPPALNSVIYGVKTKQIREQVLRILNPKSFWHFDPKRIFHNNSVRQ
Outline: as §1

[9] = tested on: O52H1 A89T H130R C242R
Outline: as §1

[10] = tested on: O52H1 H130R C242R
Outline: as §1

[11] = tested on: O52I2 I74L
Chain of O52I2 I74L (as listed by the source, stated change not applied): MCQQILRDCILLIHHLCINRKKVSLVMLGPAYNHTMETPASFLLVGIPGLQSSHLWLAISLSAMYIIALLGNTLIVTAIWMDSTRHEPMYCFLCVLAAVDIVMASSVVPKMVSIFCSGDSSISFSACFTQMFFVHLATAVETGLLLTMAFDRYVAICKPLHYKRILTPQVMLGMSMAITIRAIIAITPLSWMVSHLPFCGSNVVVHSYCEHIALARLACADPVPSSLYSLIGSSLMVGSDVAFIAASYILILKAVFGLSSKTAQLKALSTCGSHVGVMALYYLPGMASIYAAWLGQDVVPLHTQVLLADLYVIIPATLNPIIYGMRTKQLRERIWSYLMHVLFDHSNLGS
Outline: as §1

[12] = tested on: O52J3 T77A V128I Q141L
Outline: as §1

[13] = tested on: O52K1 A119T A149T
Outline: as §1

[14] = tested on: O52K1 Q52R
Chain of O52K1 Q52R (as listed by the source, stated change not applied): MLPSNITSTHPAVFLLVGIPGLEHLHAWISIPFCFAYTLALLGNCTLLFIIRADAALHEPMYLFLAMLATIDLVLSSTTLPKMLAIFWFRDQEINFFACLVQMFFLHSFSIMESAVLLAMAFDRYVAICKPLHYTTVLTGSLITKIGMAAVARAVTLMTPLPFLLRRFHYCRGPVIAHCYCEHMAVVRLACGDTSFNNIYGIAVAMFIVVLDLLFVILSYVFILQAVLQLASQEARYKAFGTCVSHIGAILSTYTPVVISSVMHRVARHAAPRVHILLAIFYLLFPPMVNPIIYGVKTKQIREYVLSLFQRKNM
Outline: as §1

[15] = tested on: O52L1
Chain of O52L1 (as listed by the source): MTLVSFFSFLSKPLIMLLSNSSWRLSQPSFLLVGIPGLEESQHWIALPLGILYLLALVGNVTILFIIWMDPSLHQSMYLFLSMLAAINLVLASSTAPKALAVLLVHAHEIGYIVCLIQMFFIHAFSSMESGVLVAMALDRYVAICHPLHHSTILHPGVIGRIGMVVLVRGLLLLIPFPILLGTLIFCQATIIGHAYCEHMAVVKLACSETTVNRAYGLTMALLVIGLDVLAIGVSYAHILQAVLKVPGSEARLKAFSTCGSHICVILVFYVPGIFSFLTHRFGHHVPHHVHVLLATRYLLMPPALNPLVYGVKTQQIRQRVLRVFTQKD
Outline: as §1

[16] = tested on: O52M1 S305R
Chain of O52M1 S305R (as listed by the source, stated change not applied): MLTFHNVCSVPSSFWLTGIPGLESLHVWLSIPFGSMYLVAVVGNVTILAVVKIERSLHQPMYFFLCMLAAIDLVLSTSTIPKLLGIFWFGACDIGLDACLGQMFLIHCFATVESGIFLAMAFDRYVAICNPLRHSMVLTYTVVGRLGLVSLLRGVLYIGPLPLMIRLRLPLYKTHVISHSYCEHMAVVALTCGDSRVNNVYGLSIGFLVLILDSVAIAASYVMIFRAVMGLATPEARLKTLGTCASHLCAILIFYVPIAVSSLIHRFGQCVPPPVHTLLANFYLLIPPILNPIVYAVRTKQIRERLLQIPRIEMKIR
Outline: as §1

[17] = tested on: O52N1 R167C F247I
Outline: as §1

[18] = tested on: O52N2 S249A H264R
Outline: as §1

[19] = tested on: O52W1 H239R L254Q
Outline: as §1

[20] = tested on: O56A3
Chain of O56A3 (as listed by the source): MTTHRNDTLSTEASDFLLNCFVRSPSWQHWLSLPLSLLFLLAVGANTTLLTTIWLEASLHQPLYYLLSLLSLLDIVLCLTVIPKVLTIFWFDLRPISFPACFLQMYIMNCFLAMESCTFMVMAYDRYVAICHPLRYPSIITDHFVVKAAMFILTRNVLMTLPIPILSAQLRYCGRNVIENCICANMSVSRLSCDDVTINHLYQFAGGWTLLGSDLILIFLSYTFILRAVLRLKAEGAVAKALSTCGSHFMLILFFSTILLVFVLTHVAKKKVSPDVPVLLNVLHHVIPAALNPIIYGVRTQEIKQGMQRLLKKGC
Outline: as §1

Measured: odorant receptor agonist call

Chain of O52E8 (as listed by the source): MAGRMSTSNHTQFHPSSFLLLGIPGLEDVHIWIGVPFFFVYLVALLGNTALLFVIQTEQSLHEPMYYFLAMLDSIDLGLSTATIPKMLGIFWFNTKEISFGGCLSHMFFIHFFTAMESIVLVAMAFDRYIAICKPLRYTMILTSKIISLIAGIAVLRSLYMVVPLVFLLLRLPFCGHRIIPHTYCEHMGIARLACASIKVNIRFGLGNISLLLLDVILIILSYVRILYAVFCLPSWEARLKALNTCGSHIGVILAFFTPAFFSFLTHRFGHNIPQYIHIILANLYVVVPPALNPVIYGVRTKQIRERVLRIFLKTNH

Cc1c([N+](=O)[O-])c(C)c([N+](=O)[O-])c(C(C)(C)C)c1[N+](=O)[O-]
inactive: [1] | [2]

C=CCOC(=O)Cc1ccccc1
inactive: all assays above
